# According to publication PMC6370461 (ACS chemical biology, 2018):
# How the values were obtained:
# DJ-1 in HeLa cells [1] = molecular target: T1, DJ-1 in HeLa cells (Homo sapiens, UniProt Q99497); experiment: CML-modified protein by western blot in HeLa cells; format: cell-based; conditions: highest concentration employed
# T1 sequence (Q99497 1-189): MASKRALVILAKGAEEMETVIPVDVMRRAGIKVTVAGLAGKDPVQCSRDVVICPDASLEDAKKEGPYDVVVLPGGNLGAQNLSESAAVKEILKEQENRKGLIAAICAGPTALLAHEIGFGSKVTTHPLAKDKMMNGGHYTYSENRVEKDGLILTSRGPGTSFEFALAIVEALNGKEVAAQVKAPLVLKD
# Outline: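 HeLa cells (1.5×10^5 per well) were grown 24 h in DMEM with 10% FBS, starved 20 h in 0.5% FBS, then exposed 3 h to compound in 0.5% FBS with 0.2% DMSO. DJ-1 knockout HeLa cells were also used. RIPA lysates went to SDS-PAGE and nitrocellulose. The anti-CML blot was read by HRP chemiluminescence; DJ-1 and β-actin were detected by Cy5 fluorescence.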
# DJ-1 in HeLa cells [2] = molecular target: T1, DJ-1 in HeLa cells; experiment: Cellular thermal shift assay; format: cell-based; conditions: thermal treatment at 63 °C
# DJ-1 in HEK293 cells = experiment: Glyoxalase/deglycase activity in cells: CML-modified proteins by western blot; format: cell-based, human; conditions: glyoxal 2 mM
# Outline: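 HEK293 cells (2×10^5 per 6 cm dish) were cultured 3 days in DMEM with 10% FBS, then starved 20 h in 1% FBS. Treatment was 3 h in DMEM with 1% FBS, 0.2% DMSO and compound, with or without glyoxal (2 mM). Lysates underwent SDS-PAGE, nitrocellulose transfer and immunoblotting for carboxymethyl lysine, DJ-1 and β-actin, detected with HRP secondaries.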
# Human DJ-1 [3] = molecular target: T2, Human DJ-1 (Homo sapiens, UniProt Q99497); experiment: In vitro glyoxalase activity assay with phenylglyoxal as substrate; format: biochemical
# T2 sequence (Q99497 1-189): T1 sequence (Q99497 1-189)
# Outline: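 Recombinant DJ-1 0.5 μM with phenylglyoxal 2 μM in 100 mM potassium phosphate pH 7.0, 1% DMSO; compound 1.0 nM–30 μM. Initial velocities were taken from the loss of absorbance at 250 nm. Activity was expressed as the velocity ratio with versus without inhibitor, and sigmoidal fits gave the inhibition constant.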
# Human DJ-1 [4] = molecular target: T2, Human DJ-1; experiment: Thermal stability of DJ-1 by DSF; format: binding; conditions: DJ-1 10 μM, compound 50 μM
# Outline: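 Tag-free DJ-1 (10 μM) with compound (50 μM) in PBS, 0.01% Tween 20 and 2.5% DMSO, with SYPRO Orange dye (excitation 470 nm, emission 570 nm). Samples were heated from 30 to 85 °C at 2 °C/min. TM was taken from the inflection point of the derivative unfolding curve and compared with unbound protein.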
# Human DJ-1 [5] = molecular target: T2, Human DJ-1; experiment: Binding affinity and thermodynamics by ITC
# Outline: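 Recombinant human DJ-1 (E. coli-expressed) dialysed into PBS to remove DTT; compounds in the same PBS with 5% DMSO. Titrations at 25 °C with protein in the cell and compound in the syringe: DJ-1 20 μM against compound 200 μM (muteins: protein 100 μM, compound 1 mM). Isotherms fitted to a one-site binding model.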
structure (smiles),measurement,setting,value
"O=C1Nc2ccccc2C1=O [compound 1, 1H-indole-2,3-dione]",intensity of a protein modified with CML,DJ-1 in HeLa cells [1],clearly increases
same,stabilization of the soluble form of DJ-1 in cells,DJ-1 in HeLa cells [2],concentration-dependent stabilization
same,intensity of bands of proteins modified with CML compared with DMSO control,DJ-1 in HEK293 cells,increased significantly
same,IC50,Human DJ-1 [3],13 µM
same,"ΔTM, thermal stabilization with respect to the unbound protein",Human DJ-1 [4],1.8 °C
same,Kd,Human DJ-1 [5],3.2 ± 0.1 µM
same,enthalpic efficiency (EE),Human DJ-1 [5],1.1 kcal/mol
same,ΔH of binding,"Human DJ-1 [5]; ITC, 25 °C",-11.6 ± 0.1 kcal/mol
same,−TΔS of binding,"Human DJ-1 [5]; ITC, 25 °C",4.1 kcal/mol
